Hits are enriched below; roughly 2.2% of the tested compounds scored in any of these assays.
GalR3 antagonist: antagonists of human GalR3; O60755; HEK293 GalR3-CNG cAMP membrane potential fluorescence; galR3 body fused to GalR1 C-terminus; inhibition, % at 3 µM; actives 0.44% (n = 360,000); AID 651719;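 active = inhibition above the screen-wide average plus 3 SD, cut at about 13% in these data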;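 note: forskolin and galanin both at EC90 stimulate the cells; cAMP rise reported by CNG channel membrane potential dye signal; 0% = forskolin plus galanin with DMSO and 100% = forskolin alone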
Target sequence (O60755 1-299 limits assumed): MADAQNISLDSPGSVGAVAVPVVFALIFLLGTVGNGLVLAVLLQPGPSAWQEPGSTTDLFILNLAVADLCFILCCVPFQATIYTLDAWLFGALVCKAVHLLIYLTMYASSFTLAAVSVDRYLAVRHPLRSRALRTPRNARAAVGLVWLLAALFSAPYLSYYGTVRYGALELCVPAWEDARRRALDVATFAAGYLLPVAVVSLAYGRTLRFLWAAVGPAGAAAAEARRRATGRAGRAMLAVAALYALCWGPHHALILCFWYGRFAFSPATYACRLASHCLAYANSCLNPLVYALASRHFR
NR2E3 ag-1: agonists of human nuclear receptor NR2E3; inhibition of corepressor binding, % at 4.78 µM; actives 0.12% (n = 320,000); Q9Y5X4; GST-NR2E3/biotin-RetCOR TR-FRET, 1536-well;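 active = percent inhibition above the cutoff of mean plus 3 SD of all tested compounds, set per screening campaign, cut at about 20% in these data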;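 note: 0% = DMSO wells and 100% = biotin wells as full block of FRET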
Target sequence (Q9Y5X4 whole entry, looked up): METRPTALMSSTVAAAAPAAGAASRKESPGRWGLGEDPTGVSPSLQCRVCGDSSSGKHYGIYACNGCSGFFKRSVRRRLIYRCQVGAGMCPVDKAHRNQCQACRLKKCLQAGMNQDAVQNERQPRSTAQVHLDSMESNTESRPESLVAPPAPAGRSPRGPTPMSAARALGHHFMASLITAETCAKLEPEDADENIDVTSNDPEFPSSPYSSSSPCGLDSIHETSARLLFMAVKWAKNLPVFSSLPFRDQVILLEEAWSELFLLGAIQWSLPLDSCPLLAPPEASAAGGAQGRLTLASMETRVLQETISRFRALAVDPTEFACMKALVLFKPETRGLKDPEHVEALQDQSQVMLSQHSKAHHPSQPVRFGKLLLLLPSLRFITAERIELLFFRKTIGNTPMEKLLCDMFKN
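System: GST-NR2E3 and biotin-RetCOR proteins; probe or stimulus: 7 nM biotin-RetCOR; doses: compound at 4.8 µM, single dose; schedule: Compound–protein incubation for 5 h at 4 °C; detection: time-resolved FRET; read-out: percent inhibition; controls: biotin wells as high control, 0.6% DMSO wells as low control; format: 1536-well plates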
NR2E3 ag-2: activates human NR2E3 receptor; Q9Y5X4; CHO-S Gal4-NCOR/VP16-NR2E3 two-hybrid, luciferase; inhibition of corepressor binding, % at 3.98 µM; actives 0.35% (n = 360,000); AID 602229;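 active = inhibition above the mean of all tested compounds plus 3 SD, cut at about 70% in these data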;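 note: 0% = DMSO with NR2E3 transfected cells and 100% = cells lacking NR2E3 construct; higher means lower luciferase signal from less NR2E3 corepressor binding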
SMARCA2 act: increases SMARCA2 function in MMTV reporter cells; MG213 cells, MMTV-luciferase reporter, dexamethasone, overnight; activation, % at 9.1 µM; actives 1% (n = 370,000); AID 652017; in the data active = activation above about 7.8%;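 note: 0% = vehicle wells and 100% = reference activator wells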
NR2F2 inh: blocks human COUP-TFII nuclear receptor | P24468 | HEK293T NGFI-A luciferase reporter, luminescence | inhibition, % at 8.6 µM | actives 0.7% (n = 370,000);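 active = inhibition above a per-plate cutoff, mean inhibition of test wells between control levels plus 3 SD, cut at about 38% in these data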;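 note: cells cotransfected with COUP-TFII expression vector driving the NGFI-A reporter; 0% = median of COUP-TF2 test wells and 100% = reporter-only cells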
NR2E3 ag confirm: confirmation of human NR2E3 agonists. shares compounds with NR2E3 ag-2. CHO-S mammalian two-hybrid NR2E3-NCOR, luciferase luminescence. inhibition, % at 3.98 µM. actives 51% (n = 2,300). AID 624378;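 active = average inhibition above a cutoff equal to the mean inhibition of all tested compounds plus one SD, cut at about 70% in these data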;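 note: 0% = DMSO in NR2E3 cells and 100% = DMSO in cells lacking NR2E3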
VP16 counter: counter-screen for NR2E3 agonists: GAL4-VP16 reporter inhibitors | shares compounds with NR2E3 ag-2 | CHO-S GAL4-VP16 luciferase reporter, luminescence | inhibition, % at 3.98 µM | actives 29% (n = 2,300);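 active = mean inhibition above a cutoff equal to the average over all tested compounds plus one standard deviation, cut at about 70% in these data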;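 note: luciferase from a UAS reporter driven by GAL4-VP16 transactivation; 0% = DMSO with VP16-transfected cells and 100% = DMSO with cells lacking VP16; higher means less reporter light so more repression of VP16 activity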
GalR3 conf: GalR3 (human) antagonism, confirmation. shares compounds with GalR3 antagonist. HEK293 GalR3 CNG cAMP biosensor, membrane potential fluorescence; galR3 fused to GalR1 carboxy tail; challenged with forskolin and galanin at EC90. inhibition, % at 3 µM. actives 59% (n = 1,600);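 active = inhibition above the primary screen's cutoff, the mean inhibition of all screened compounds plus 3 SD, cut at about 13% in these data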;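 note: 0% = forskolin plus galanin and 100% = forskolin alone with DMSO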
HEK-CNG parental: acts as nonspecific agonist in parental HEK-CNG cells | shares compounds with GalR3 antagonist | activation, % at 3 µM | AID 652268 | actives 10% (n = 1,600) | HEK293-CNG parental cells, cAMP membrane potential fluorescence; normalised: DMSO wells 0%, forskolin wells 100%; in the data active = activation above about 1.3%
SMARCA2 conf: confirmation of SMARCA2 (BRM) function activators | shares compounds with SMARCA2 act | MG213 cells, MMTV-luciferase with dexamethasone, luminescence, overnight; MG213 cells expressing E1A, Rb sequestered; DMSO wells 0%, reference activator 100% | activation, % at 9.1 µM | actives 30% (n = 3,500);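 active = activation above its plate's cutoff, the mean activation of tested wells plus 3 SD, cut at about 7.9% in these data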
GAL4-VP16 Luc: activates GAL4-VP16 luciferase, flagging SMARCA2 activator hits | shares compounds with SMARCA2 act | HEK293 GAL4-VP16 pG5luc reporter, luciferase luminescence; scaled: DMSO wells 0%, SAHA wells 100% | activation, % at 9.1 µM | actives 41% (n = 3,500) | AID 686939;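 active = activation above the solvent-only control well mean plus 3 SD, averaged across control plates, cut at about 5.2% in these data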
An asterisk follows results filed as active; . = not tested or not shown.

SMILES	GalR3 antagonist	NR2E3 ag-1	NR2E3 ag-2	SMARCA2 act	NR2F2 inh	NR2E3 ag confirm	VP16 counter	GalR3 conf	HEK-CNG parental	others
CC(=O)NC(c1ccccc1)c1cc([N+](=O)[O-])c2cccnc2c1O (centres undefined)	1	-8	57	-3	-7	94*	31	.	.
COc1cc(NC(=O)c2ccccn2)ccc1NC(=O)c1ccccc1Cl	.	.	.	.	-15	.	.	.	.
O=c1[nH]sc2ccccc12	-6	.	75*	8.9*	-15	4	3	.	.	SMARCA2 conf=0;GAL4-VP16 Luc=2
CCOC(=O)CSc1nc(-c2ccc3c(c2)OCO3)ccc1C#N	4	0	-59	6	-33	.	.	.	.
CCOC(=O)[C@]12CCCC3=C1N(CCC3)C(=O)[C@@H](CC(=O)N1CCC(c3ccccc3)CC1)C2	.	.	.	-2	12	.	.	.	.
N#C/C(=C/c1ccc(Sc2nc3ccccc3[nH]2)o1)c1ccccc1F	-4	0	62	-5	14	78*	63	.	.
COc1ccc(CNC(=O)c2sc(=O)n(Cc3cc(Cl)ccc3OC)c2C)cc1	-6	.	39	-2	12	.	.	.	.
COc1ccc(Cl)cc1Cn1c(C)c(C(=O)NCc2cccc(Cl)c2)sc1=O	-5	.	76*	-2	18	75*	4	.	.
Cc1ccc(NC(=O)c2ccccc2NS(=O)(=O)c2ccc(Cl)s2)cc1	17*	1	95*	-5	14	97*	79*	33*	1
CC(C)(C)c1ccc(-n2ncc3c2CCCC3NC(=O)CN2CCCCC2=O)cc1 (centres undefined)	0	-5	58	-5	37	15	39	.	.
O=C(CSc1cccc[n+]1[O-])CSc1cccc[n+]1[O-]	-1	0	69	7	-9	-4	-8	.	.
O=C(CCCN1C(=O)S/C(=C\C=C\c2ccccc2)C1=O)Nc1ccc(C(=O)O)cc1	-6	1	54	8.5*	0	8	58	.	.	SMARCA2 conf=5;GAL4-VP16 Luc=2
O=C(Nc1cc([N+](=O)[O-])ccc1O)c1cccc(C(=O)Nc2cc([N+](=O)[O-])ccc2O)c1	4	3	-20	2	3	.	.	.	.
O=C(Nc1ccccc1O)C(c1ccccc1)c1ccccc1	55*	2	70	-5	26	83*	72*	92*	-2
COC(=O)c1cc2c(c3c4cc(F)ccc4n(S(=O)(=O)c4cccc(C)c4)c13)C(=O)N(C)C2	-6	.	.	-2	-1	.	.	.	.
COc1ccc(C[C@@H]2OC3(C=CC(=O)C=C3)O[C@H]2Cc2ccc(OC)cc2)cc1	.	.	97*	.	.	96*	54	.	.
CC[C@@H](CCCCCC#N)CCC(=O)N(c1ccccc1)c1ccccc1	.	.	.	-6	31	.	.	.	.
CCc1ccc(C=NN2CCN(Cc3ccc(C)cc3C)CC2)cc1	.	.	.	-1	-8	.	.	.	.
Cc1occc1-c1nnc(SCC(=O)Nc2ccncc2)n1-c1ccccc1	.	.	.	-2	19	.	.	.	.
CCC1CCc2sc(C(=O)NNC(=S)NCC3CCCO3)cc2C1 (centres undefined)	-4	1	-19	-3	4	.	.	.	.
Cc1cnc(NC(=O)CCCc2nc3ccccc3s2)s1	-1	8	109*	27*	9	98*	23	.	.	SMARCA2 conf=29*;GAL4-VP16 Luc=-1
O=C1c2ccccc2C(=O)N1Nc1ccccc1	-4	1	58	1	1	19	20	.	.
Nc1[nH]c(C(=O)c2ccc(Br)cc2)c(-c2ccc(Cl)cc2[N+](=O)[O-])c1C(=O)NCCc1c[nH]c2ccccc12	-7	.	.	-6	8	.	.	.	.
O=C(NNc1ccccc1)c1ccccc1	-6	.	37	-3	7	.	.	.	.
C=CCn1c(O)c(N=NC(=S)Nc2cccc(OC)c2)c2ccccc21	-13	-1	77*	10*	8	31	35	.	.	SMARCA2 conf=-1;GAL4-VP16 Luc=3
SMILES	GalR3 antagonist	NR2E3 ag-1	NR2E3 ag-2	SMARCA2 act	NR2F2 inh	NR2E3 ag confirm	VP16 counter	GalR3 conf	HEK-CNG parental	others
O=C(CCc1ccccc1)N[C@H]1[C@@H](OC(=O)c2cnccn2)CCC[C@@]12C(=O)N(Cc1ccccc1)c1ccccc12	.	.	.	-2	1	.	.	.	.
Cc1ccnc(NC(=O)Cc2ccc(-c3ccccc3)cc2)c1	-5	2	93*	42*	-50	98*	-24	.	.	SMARCA2 conf=37*;GAL4-VP16 Luc=9.1*
CCc1ccc2c(c1)C1(NN=C(c3cccc4ccccc34)S1)C(=O)N2 (centres undefined)	23*	0	80*	-1	5	39	25	2	0
COc1ccc2cc(C(C)C(=O)Nc3cccc(S(=O)(=O)N(C)C)c3)ccc2c1 (centres undefined)	-7	4	48	-3	6	32	42	.	.
O=C(Nc1ccccc1Cc1ccccc1)c1ccccc1NS(=O)(=O)c1ccc(Cl)s1	96*	2	98*	-8	29	98*	86*	104*	0
O=C(Cc1ccc(-c2ccccc2)cc1)Nc1ccccn1	-10	3	72*	9.9*	-33	69	-13	.	.	SMARCA2 conf=16*;GAL4-VP16 Luc=2
CCCCn1c(=N)n(CC(O)COc2cccc(C)c2)c2ccccc21 (centres undefined)	-9	-2	49	-4	11	-9	30	.	.
FC(F)(F)c1cc(C(F)(F)F)c2ccc(N3CCN(c4ccc(Cl)cc4)CC3)nc2n1	-1	-2	-14	-5	-15	.	.	.	.
CCn1c(=O)cc(SCC(=O)Nc2ccc(C)cn2)c2ccccc21	-4	-5	74*	9.2*	-14	95*	17	.	.	SMARCA2 conf=15*;GAL4-VP16 Luc=0
COn1c(-c2ccc(Cl)cc2)nc2ccc(Cl)cc21	-7	0	-39	7	-21	.	.	.	.
CCn1nc(C(=O)Nc2nc3ccccc3[nH]2)c2ccccc2c1=O	-4	0	-18	0	4	.	.	.	.

Screening results from PubChem BioAssay.
